Active and inactive are the calls of the source. The rule behind the calls is not given here.
How the values were obtained:
[1] = target: T1, Cannabinoid receptor 1 (Homo sapiens, UniProt P21554); experiment: Displacement of [3H]CP55,940 from N-terminal HA-tagged human CB1 receptor expressed in HEK293 cell membranes after 1 hr by microbeta scintillation counting method
[2] = target: T2, Cannabinoid receptor 2 (Homo sapiens, UniProt P34972); experiment: Displacement of [3H]CP55,940 from N-terminal HA-tagged human CB2 receptor expressed in HEK293 cell membranes after 1 hr by microbeta scintillation counting method
T2 sequence (P34972 whole entry): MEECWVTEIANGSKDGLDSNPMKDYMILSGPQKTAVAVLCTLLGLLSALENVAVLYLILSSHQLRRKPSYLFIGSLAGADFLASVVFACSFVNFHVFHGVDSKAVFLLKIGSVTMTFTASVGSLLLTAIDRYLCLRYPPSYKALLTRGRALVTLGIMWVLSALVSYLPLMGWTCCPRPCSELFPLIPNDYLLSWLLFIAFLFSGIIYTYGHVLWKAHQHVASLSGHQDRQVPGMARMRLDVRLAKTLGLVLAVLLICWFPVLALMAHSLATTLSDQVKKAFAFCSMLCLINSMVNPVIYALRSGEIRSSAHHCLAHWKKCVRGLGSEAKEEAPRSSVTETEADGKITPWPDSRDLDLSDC

[3] = target: Proprotein convertase subtilisin/kexin type 9 (Homo sapiens) (UniProt Q8NBP7); experiment: Inhibition of PCSK9 (unknown origin)
Proprotein convertase subtilisin/kexin type 9 (Homo sapiens), sequence (Q8NBP7 31-152 limits assumed): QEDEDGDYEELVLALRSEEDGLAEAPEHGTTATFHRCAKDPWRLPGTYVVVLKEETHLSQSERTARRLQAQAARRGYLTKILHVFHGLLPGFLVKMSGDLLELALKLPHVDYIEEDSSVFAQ
Proprotein convertase subtilisin/kexin type 9 (Homo sapiens), sequence (Q8NBP7 153-692 limits assumed): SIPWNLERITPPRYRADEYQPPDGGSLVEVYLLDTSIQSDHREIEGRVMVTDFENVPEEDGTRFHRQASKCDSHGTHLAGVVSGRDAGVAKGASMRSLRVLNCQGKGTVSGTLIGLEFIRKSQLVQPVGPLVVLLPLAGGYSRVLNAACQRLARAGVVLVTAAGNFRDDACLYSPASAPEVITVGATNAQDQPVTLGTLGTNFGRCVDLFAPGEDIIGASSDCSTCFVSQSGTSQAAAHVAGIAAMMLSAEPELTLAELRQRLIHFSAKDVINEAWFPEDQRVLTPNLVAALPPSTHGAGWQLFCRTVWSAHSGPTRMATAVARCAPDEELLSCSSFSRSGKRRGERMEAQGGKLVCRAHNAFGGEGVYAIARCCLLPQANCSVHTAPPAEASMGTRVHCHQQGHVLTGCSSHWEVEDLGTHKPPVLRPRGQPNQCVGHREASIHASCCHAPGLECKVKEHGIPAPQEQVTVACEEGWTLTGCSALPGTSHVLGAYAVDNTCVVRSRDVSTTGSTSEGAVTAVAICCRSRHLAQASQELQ

[4] = target: T3, Free fatty acid receptor 4 (Homo sapiens) (UniProt Q5NUL3); experiment: Agonist activity at GPR120 (unknown origin); assay type: functional
T3 sequence (whole entry): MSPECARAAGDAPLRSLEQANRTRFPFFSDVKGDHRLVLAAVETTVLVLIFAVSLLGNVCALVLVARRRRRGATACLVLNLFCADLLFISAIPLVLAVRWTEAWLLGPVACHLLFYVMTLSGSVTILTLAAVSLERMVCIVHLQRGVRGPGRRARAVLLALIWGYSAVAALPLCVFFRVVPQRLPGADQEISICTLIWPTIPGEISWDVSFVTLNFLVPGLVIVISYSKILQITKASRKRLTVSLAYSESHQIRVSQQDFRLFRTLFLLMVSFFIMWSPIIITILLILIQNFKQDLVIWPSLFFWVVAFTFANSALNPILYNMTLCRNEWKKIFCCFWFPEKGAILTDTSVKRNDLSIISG

[5] = target: Potassium voltage-gated channel subfamily KQT member 2 (Homo sapiens) (UniProt O43526); experiment: Agonist activity at KCNQ2 (unknown origin)
Potassium voltage-gated channel subfamily KQT member 2 (Homo sapiens), sequence (O43526 whole entry): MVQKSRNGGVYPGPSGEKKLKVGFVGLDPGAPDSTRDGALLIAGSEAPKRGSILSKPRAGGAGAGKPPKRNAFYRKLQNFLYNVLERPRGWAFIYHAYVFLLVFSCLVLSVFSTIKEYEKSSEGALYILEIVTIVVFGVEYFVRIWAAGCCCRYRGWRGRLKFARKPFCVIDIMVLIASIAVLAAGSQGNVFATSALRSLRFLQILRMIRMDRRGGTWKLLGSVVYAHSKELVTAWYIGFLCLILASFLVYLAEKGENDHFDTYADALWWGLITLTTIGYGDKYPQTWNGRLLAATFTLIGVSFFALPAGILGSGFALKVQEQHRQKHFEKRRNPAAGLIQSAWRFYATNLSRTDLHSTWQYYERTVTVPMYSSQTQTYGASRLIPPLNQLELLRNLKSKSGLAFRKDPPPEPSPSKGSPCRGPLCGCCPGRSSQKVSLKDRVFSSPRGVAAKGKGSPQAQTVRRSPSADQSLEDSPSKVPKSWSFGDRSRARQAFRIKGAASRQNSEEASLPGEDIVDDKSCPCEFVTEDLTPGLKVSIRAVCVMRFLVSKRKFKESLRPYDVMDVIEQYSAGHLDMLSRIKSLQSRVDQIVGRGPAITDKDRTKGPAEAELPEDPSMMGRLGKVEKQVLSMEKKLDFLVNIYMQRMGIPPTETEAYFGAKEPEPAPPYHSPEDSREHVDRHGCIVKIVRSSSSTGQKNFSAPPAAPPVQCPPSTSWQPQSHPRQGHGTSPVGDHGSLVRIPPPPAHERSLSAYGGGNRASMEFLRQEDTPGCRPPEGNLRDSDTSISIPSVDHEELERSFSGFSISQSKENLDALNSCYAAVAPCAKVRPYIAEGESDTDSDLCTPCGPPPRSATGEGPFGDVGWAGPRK

[6] = target: Interleukin-17A (Homo sapiens) (UniProt Q16552); experiment: Inhibition of IL-17 (unknown origin) assessed as disruption of IL-17 protein-protein interaction
Interleukin-17A (Homo sapiens), sequence (Q16552 whole entry): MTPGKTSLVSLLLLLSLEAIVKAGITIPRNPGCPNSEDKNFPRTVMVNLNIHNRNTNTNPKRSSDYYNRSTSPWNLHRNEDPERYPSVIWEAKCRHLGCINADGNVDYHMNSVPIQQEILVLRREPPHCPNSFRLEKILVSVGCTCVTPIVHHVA

[7] = system: Leishmania donovani; experiment: Growth inhibition of Leishmania donovani; assay type: functional, organism-based
[8] = target: T4, Potassium voltage-gated channel subfamily KQT member 3 (Homo sapiens) (UniProt O43525); experiment: Agonist activity at KCNQ3 (unknown origin)
T4 sequence (whole entry): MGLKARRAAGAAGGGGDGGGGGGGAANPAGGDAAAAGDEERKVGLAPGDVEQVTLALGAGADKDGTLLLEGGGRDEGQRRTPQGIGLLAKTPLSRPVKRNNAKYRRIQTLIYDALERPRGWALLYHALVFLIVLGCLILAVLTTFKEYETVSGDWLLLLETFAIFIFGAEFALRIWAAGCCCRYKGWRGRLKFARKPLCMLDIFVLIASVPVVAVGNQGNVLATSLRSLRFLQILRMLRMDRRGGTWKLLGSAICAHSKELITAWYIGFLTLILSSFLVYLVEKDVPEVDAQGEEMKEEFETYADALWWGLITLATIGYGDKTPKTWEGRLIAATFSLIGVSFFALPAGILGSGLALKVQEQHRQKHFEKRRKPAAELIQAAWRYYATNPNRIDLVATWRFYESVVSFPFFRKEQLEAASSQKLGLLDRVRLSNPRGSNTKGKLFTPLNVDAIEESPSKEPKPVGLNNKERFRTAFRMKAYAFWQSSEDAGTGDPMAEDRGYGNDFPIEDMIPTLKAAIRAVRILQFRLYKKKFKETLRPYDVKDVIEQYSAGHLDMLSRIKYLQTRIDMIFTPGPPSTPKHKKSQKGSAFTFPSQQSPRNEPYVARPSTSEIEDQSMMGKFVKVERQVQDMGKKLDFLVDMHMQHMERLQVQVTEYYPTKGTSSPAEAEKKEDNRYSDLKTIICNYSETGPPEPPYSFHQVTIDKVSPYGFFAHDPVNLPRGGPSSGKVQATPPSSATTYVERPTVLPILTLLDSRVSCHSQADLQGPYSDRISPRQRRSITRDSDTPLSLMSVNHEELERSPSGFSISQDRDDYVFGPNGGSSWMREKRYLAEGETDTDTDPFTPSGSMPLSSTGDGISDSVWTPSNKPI

[9] = target: T5, Nicotinamide N-methyltransferase (Homo sapiens) (UniProt P40261); experiment: Inhibition of NNMT (unknown origin)
T5 sequence (whole entry): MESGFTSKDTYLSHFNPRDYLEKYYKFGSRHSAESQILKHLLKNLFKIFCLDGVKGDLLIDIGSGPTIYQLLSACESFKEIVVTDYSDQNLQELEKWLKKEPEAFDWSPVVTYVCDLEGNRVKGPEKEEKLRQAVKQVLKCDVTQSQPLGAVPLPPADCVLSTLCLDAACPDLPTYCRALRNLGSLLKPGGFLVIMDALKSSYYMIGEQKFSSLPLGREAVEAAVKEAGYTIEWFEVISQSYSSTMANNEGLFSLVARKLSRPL

[10] = target: T1, Cannabinoid receptor 1; experiment: Displacement of [3H]CP55,940 from N-terminal HA-tagged human CB1 receptor expressed in HEK293 cell membranes at 10 uM after 1 hr by microbeta scintillation counting method relative to control
Method in brief: (§1)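 Single-point competition screen against [3H]CP55,940 in HEK293 cells over-expressing 3HA-tagged hCB2 or hCB1. Compounds giving more than 50% displacement went on to full concentration-response curves.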

[11] = target: T2, Cannabinoid receptor 2; experiment: Displacement of [3H]CP55,940 from N-terminal HA-tagged human CB2 receptor expressed in HEK293 cell membranes at 10 uM after 1 hr by microbeta scintillation counting method relative to control; method in brief: as §1
[12] = system: HEK293; experiment: Effect on forskolin-stimulated cAMP level in HEK293 cells at 10 uM by BRET assay relative to control; assay type: ADME, cell-based; settings: human, hek293, 10 µM
Method in brief: (§2)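 Wild-type HEK293 cells lacking transfected receptor, tested at 10 µM and 1 µM. Forskolin-stimulated cAMP measured by BRET as a check that responses are receptor-mediated.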

[13] = system: HEK293; experiment: Effect on forskolin-stimulated cAMP level in HEK293 cells at 1 uM by BRET assay relative to control; assay type: ADME, cell-based; settings: human, hek293, 1 µM; method in brief: as §2
[14] = target: T2, Cannabinoid receptor 2; experiment: Agonist activity at N-terminal HA-tagged human CB2 receptor expressed in HEK293 cells transfected with YFP-Epac-RLuc assessed as decrease in forskolin-stimulated cAMP level at 10 uM by BRET assay; assay type: functional, cell-based
Method in brief: (§3)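 Single-concentration screen at 10 µM in CB receptor-expressing HEK293 cells, run with and without CP55,940 as reference agonist. Forskolin-stimulated cAMP read by BRET biosensor. A fall in cAMP is scored as agonism and a rise as inverse agonism.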

[15] = target: T2, Cannabinoid receptor 2; experiment: Agonist activity at N-terminal HA-tagged human CB2 receptor expressed in HEK293 cells transfected with YFP-Epac-RLuc assessed as decrease in forskolin-stimulated cAMP level by BRET assay relative to control; assay type: functional, cell-based
Method in brief: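 BRET cAMP biosensor read-out in HEK293 cells expressing HA-tagged human CB1 or CB2, with forskolin stimulation (5 µM). Concentration-response curves; area-under-curve values normalised to forskolin alone = 100% and basal = 0%. EC50 taken for agonists and IC50 for inverse agonists. Mean of at least three independent experiments, each point in duplicate.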

[16] = target: T1, Cannabinoid receptor 1; experiment: Agonist activity at N-terminal HA-tagged human CB1 receptor expressed in HEK293 cells transfected with YFP-Epac-RLuc assessed as decrease in forskolin-stimulated cAMP level at 10 uM by BRET assay; assay type: functional, cell-based; method in brief: as §3

T1 sequence (P21554 whole entry): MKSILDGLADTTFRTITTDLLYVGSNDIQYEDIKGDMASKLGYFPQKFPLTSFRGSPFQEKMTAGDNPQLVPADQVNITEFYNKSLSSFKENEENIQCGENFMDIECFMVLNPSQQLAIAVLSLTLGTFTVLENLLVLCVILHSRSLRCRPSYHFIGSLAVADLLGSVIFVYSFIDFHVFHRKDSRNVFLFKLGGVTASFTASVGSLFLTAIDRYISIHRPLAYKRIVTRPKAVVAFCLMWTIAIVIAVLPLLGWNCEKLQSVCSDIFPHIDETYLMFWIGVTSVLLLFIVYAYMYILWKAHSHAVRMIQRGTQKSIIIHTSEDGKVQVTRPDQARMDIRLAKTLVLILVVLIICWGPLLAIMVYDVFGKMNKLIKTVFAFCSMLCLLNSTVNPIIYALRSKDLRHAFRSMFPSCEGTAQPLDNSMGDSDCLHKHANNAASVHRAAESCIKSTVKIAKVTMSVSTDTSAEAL

Structure (SMILES)	Ki ([2]; read-out: Ki) [µM]	inhibition [10] [%]	inhibition [11] [%]	further results
COc1ccc(C(=O)c2cn(CCN3CCOCC3)c3ccc(OCCCCCCC(=O)NCCOCCOCCNC(=O)CCCCCNC(=O)COc4ccc(/C=C/C5=[N+]6C(=Cc7ccc(-c8cccs8)n7[B-]6(F)F)C=C5)cc4)cc23)cc1	> 10	–	–	Ki ([1]; read-out: Ki): > 10 µM
COc1ccc(C(=O)c2cn(CC3CCOCC3)c3ccc(OCc4ccccc4)cc23)cc1	–	–	–	inhibition [3]: inactive; Activity [4]: inactive; Activity [5]: inactive; inhibition [6]: inactive; growth inhibition (GI) [7]: inactive; Activity [8]: inactive; inhibition [9]: inactive
COc1ccc(C(=O)c2cn(CCN3CCOCC3)c3ccc(OCC(=O)NCCOCCOCCNC(C)=O)cc23)cc1	> 10	> 50	> 50	–
COc1ccc(C(=O)c2cn(CC3CCOCC3)c3ccc(OCC(=O)N[C@@H](C)C(=O)N[C@@H](C)C(=O)NCCN)cc23)cc1	–	> 50	–	Ki ([2]; hek293): Not Active
NCCCCCCCCNC(=O)COc1ccc2c(c1)c(C(=O)c1cccc3ccccc13)cn2CCN1CCOCC1	> 10	> 50	> 50	–
CC(C)(NC(=O)COc1ccc2c(c1)c(C(=O)c1cccc3ccccc13)cn2CCN1CCOCC1)C(=O)NC(C)(C)C(=O)NCCNC(=O)CCCCCNC(=O)COc1ccc(/C=C/C2=[N+]3C(=Cc4ccc(-c5cccs5)n4[B-]3(F)F)C=C2)cc1	> 10	–	–	–
COc1ccc(C(=O)c2cn(CCN3CCOCC3)c3ccc(OCC(=O)NCCCCCCCCNC(=O)CCCCCNC(=O)COc4ccc(/C=C/C5=[N+]6C(=Cc7ccc(-c8cccs8)n7[B-]6(F)F)C=C5)cc4)cc23)cc1	–	–	–	Ki ([2]; hek293): Not Active
Cc1c(C(=O)c2cccc3ccccc23)c2cccc3c2n1[C@H](CN1CCOCC1)CO3 [WIN-552122]	–	–	–	Activity [12]: 102.6%; Activity [13]: 96.1%
O=C(CCCCCNC(=O)COc1ccc(/C=C/C2=[N+]3C(=Cc4ccc(-c5cccs5)n4[B-]3(F)F)C=C2)cc1)NCCCCCCCCNC(=O)COc1ccc2c(c1)c(C(=O)c1cccc3ccccc13)cn2CCN1CCOCC1	–	–	–	Ki ([2]; hek293): Not Active
COc1ccc(C(=O)c2cn(CCN3CCOCC3)c3ccc(OCC(=O)O)cc23)cc1	> 10	> 50	> 50	Ki ([1]; read-out: Ki): > 10 µM
COc1ccc(C(=O)c2cn(CCN3CCOCC3)c3ccc(OCC(=O)NCCOCCOCCNC(=O)CCCCCNC(=O)COc4ccc(/C=C/C5=[N+]6C(=Cc7ccc(-c8cccs8)n7[B-]6(F)F)C=C5)cc4)cc23)cc1	> 10	–	–	–
C[C@H](NC(=O)COc1ccc2c(c1)c(C(=O)c1cccc3ccccc13)cn2CCN1CCOCC1)C(=O)N[C@@H](C)C(=O)NCCN	–	> 50	–	Ki ([2]; hek293): Not Active
COc1ccc(C(=O)c2cn(CC3CCOC3)c3ccc(O)cc23)cc1 (configuration not stated)	> 10	–	> 50	Ki ([1]; hek293): Not Active
O=C(O)COc1ccc2c(c1)c(C(=O)c1cccc3ccccc13)cn2CCN1CCOCC1	> 10	> 50	> 50	Ki ([1]; read-out: Ki): > 10 µM
COc1ccc(C(=O)c2cn(CC3CCOCC3)c3ccc(OCC(=O)NC(C)(C)C(=O)NC(C)(C)C(=O)NCCNC(=O)CCCCCNC(=O)COc4ccc(/C=C/C5=[N+]6C(=Cc7ccc(-c8cccs8)n7[B-]6(F)F)C=C5)cc4)cc23)cc1	> 10	–	–	–
COc1ccc(C(=O)c2cn(CCN3CCOCC3)c3ccc(OCC(=O)NC(C)(C)C(=O)NC(C)(C)C(=O)NCCNC(=O)CCCCCNC(=O)COc4ccc(/C=C/C5=[N+]6C(=Cc7ccc(-c8cccs8)n7[B-]6(F)F)C=C5)cc4)cc23)cc1	> 10	–	–	–
CCCCCCC(C)(C)c1ccc([C@@H]2C[C@H](O)CC[C@H]2CCCO)c(O)c1 [CP-55940]	–	–	–	Activity [12]: 98%; Activity [14]: Active; Activity [13]: 99.2%; Emax [15]: 41%; Activity [16]: Active
COc1ccc(C(=O)c2cn(CC3CCOCC3)c3ccc(OCCOCCOCCOCCNC(C)=O)cc23)cc1	> 10	–	> 50	Ki ([1]; hek293): Not Active
COc1ccc(C(=O)c2cn(CCN3CCOCC3)c3cc(O)ccc23)cc1	> 10	–	> 50	Ki ([1]; hek293): Not Active
O=C(CCCCCNC(=O)COc1ccc(/C=C/C2=[N+]3C(=Cc4ccc(-c5cccs5)n4[B-]3(F)F)C=C2)cc1)NCCOCCOCCNC(=O)COc1ccc2c(c1)c(C(=O)c1cccc3ccccc13)cn2CCN1CCOCC1	> 10	–	–	–
COc1ccc(C(=O)c2cn(CC3CCOCC3)c3c(OCCCCC(=O)NCCOCCOCCNC(C)=O)cccc23)cc1	> 10	> 50	> 50	Ki ([1]; read-out: Ki): > 10 µM
NCCOCCOCCNC(=O)COc1ccc2c(c1)c(C(=O)c1cccc3ccccc13)cn2CCN1CCOCC1	> 10	> 50	> 50	–
COc1ccc(C(=O)c2cn(CCN3CCOCC3)c3ccc(OCC(=O)N[C@@H](C)C(=O)N[C@@H](C)C(=O)NCCN)cc23)cc1	–	> 50	–	Ki ([2]; hek293): Not Active
COc1ccc(C(=O)c2cn(CCN3CCOCC3)c3ccc(OCC(=O)NCCOCCOCCN)cc23)cc1	> 10	> 50	> 50	–
COc1ccc(C(=O)c2cn(CCN3CCOCC3)c3ccc(OCCCCC(=O)NCCOCCOCCNC(=O)CCCCCNC(=O)COc4ccc(/C=C/C5=[N+]6C(=Cc7ccc(-c8cccs8)n7[B-]6(F)F)C=C5)cc4)cc23)cc1	> 10	–	–	Ki ([1]; read-out: Ki): > 10 µM
COc1ccc(C(=O)c2cn(CCN3CCOCC3)c3ccc(OCC(=O)NCCCCCCCCN)cc23)cc1	> 10	> 50	> 50	–

Source: ChEMBL document CHEMBL4251662, “Alkyl indole-based cannabinoid type 2 receptor tools: Exploration of linker and fluorophore attachment” (Eur J Med Chem, 2018)
